Calls of active or inactive are those of the source. The rule behind the calls is not given here.
What was measured:
[1] = Metabolic stability in human liver microsomes assessed as half life; assay type: ADME, Microsome
[2] = biological target: T1, Transient receptor potential cation channel subfamily V member 1 (Homo sapiens, UniProt Q8NER1); experiment: Displacement of [3H]RTX from human TRPV1 receptor expressed in HEK293 cell membrane; assay type: cell membranes
[3] = Metabolic stability in rat liver microsomes assessed as half life; assay type: ADME, Microsome
[4] = biological target: T1, Transient receptor potential cation channel subfamily V member 1; experiment: Antagonist activity at human TRPV1 receptor assessed as inhibition of capsaicin-induced calcium flux at 1 uM by FLIPR; assay type: functional
[5] = biological target: T1, Transient receptor potential cation channel subfamily V member 1; experiment: Antagonist activity at human TRPV1 receptor assessed as inhibition of capsaicin-induced calcium flux by FLIPR; assay type: functional
In short: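 Capsaicin-evoked Ca2+ flux in cells expressing TRPV1, read on a FLIPR with a Ca2+-sensitive fluorescent dye. Antagonism was taken as inhibition of the capsaicin response.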

Cytochrome P450 2D6 = Cytochrome P450 2D6 (Homo sapiens, UniProt P10635); experiment: Inhibition of recombinant CYP2D6; assay type: ADME
Cytochrome P450 3A4 = Cytochrome P450 3A4 (Homo sapiens, UniProt P08684); experiment: Inhibition of recombinant CYP3A4; assay type: ADME
Caco-2 = experiment: Ratio of permeability from basolateral to apical over apical to basolateral side of human Caco-2 cells
[6] = Apparent permeability from apical to basolateral side of human Caco-2 cells; assay type: ADME, cell-based

T1 sequence (Q8NER1 whole entry): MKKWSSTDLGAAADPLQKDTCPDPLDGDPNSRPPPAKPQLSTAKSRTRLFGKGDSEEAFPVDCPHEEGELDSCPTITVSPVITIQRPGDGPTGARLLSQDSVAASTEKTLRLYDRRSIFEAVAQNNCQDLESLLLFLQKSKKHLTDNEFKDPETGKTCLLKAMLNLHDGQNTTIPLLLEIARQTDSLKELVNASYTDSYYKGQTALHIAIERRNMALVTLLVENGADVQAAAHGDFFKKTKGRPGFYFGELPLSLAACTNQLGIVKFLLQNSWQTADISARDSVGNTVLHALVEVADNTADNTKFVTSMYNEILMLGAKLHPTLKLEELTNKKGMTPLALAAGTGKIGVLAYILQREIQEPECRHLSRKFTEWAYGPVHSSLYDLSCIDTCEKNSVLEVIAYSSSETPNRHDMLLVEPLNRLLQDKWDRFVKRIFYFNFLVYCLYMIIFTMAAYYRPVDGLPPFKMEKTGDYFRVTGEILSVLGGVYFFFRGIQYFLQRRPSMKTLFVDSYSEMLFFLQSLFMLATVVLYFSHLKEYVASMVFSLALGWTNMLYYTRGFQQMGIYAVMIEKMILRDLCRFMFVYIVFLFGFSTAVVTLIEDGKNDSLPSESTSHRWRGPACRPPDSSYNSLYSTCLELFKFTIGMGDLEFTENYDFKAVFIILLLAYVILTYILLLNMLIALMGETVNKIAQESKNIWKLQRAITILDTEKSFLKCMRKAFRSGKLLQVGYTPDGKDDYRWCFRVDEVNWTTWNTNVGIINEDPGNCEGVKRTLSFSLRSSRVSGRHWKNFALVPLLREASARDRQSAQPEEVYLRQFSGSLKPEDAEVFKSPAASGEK
Sequence of Cytochrome P450 3A4 (P08684 whole entry): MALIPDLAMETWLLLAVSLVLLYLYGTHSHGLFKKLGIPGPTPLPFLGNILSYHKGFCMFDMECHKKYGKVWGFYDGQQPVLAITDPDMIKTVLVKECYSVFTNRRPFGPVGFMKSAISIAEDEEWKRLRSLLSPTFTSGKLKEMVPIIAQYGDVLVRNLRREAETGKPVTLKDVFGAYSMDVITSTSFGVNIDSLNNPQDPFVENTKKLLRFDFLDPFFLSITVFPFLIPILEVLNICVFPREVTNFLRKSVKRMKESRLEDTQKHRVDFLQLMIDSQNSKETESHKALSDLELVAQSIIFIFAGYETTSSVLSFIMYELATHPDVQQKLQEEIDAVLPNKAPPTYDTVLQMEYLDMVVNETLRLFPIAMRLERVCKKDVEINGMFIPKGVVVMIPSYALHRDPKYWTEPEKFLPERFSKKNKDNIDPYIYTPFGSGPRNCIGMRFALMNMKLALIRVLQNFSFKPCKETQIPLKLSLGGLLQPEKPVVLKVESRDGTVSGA
Sequence of Cytochrome P450 2D6 (P10635 whole entry): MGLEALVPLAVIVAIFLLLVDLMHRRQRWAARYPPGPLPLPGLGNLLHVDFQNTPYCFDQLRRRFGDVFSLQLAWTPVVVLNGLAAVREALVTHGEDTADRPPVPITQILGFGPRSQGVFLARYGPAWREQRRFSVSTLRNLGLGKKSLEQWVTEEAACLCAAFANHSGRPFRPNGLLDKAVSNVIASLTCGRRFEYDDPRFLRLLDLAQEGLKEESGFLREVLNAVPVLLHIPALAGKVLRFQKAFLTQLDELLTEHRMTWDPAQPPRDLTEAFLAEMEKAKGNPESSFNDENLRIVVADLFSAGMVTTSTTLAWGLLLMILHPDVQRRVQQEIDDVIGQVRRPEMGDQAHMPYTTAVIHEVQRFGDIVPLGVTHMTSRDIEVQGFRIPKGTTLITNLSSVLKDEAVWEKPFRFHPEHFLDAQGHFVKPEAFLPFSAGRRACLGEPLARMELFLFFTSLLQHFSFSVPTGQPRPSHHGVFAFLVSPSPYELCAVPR

half-life [1] | Ki [2] | half-life [3] | Compound | further results
> 60 min | 0.028 µM | 6.5 min | Cc1cccc(N2CCC(C(=O)Nc3ccc4c(c3)NC(=O)CO4)CC2)c1C | 
 | 0.1 µM |  | Cc1c(Cl)cccc1N1CCC(C(=O)Nc2ccc3c(c2)NC(=O)CO3)CC1 | 
11.4 min |  | 9 min | CC(C)c1ccccc1N1CCC(C(=O)Nc2ccc3c(c2)NC(=O)CO3)CC1 | 
 | 0.068 µM |  | O=C1COc2ccc(NC(=O)C3CCN(c4ccccc4C(F)(F)F)CC3)cc2N1 | 
27.7 min | 0.097 µM | 4.4 min | O=C1COc2ccc(NC(=O)C3CCN(c4cccc(Cl)c4)CC3)cc2N1 | 
44.3 min |  | 15.5 min | O=C1COc2ccc(NC(=O)C3CCN(c4ccc(F)c(F)c4)CC3)cc2N1 | 
17.3 min |  | 2.8 min | O=C1COc2ccc(NC(=O)C3CCN(c4cccc(C(F)(F)F)c4)CC3)cc2N1 | IC50 [5]: 0.18 µM
15.6 min | 0.081 µM | 7.2 min | O=C1COc2ccc(NC(=O)C3CCN(c4cccc(F)c4Br)CC3)cc2N1 | 

More lines, now with the values behind:

Compound | half-life [1] | Ki [2] | half-life [3] | further results
O=C(O)CC1Oc2ccc(NC(=O)C3CCN(c4cc(F)c(F)c(F)c4)CC3)cc2NC1=O (stereo not drawn) |  |  |  | inhibition [4]: 5%
O=C1COc2ccc(NC(=O)C3CCN(c4cc(F)c(F)c(F)c4)CC3)cc2N1 | 58.9 min | 0.049 µM | 63.8 min | IC50 [5]: 0.059 µM
CC(=O)N1CCc2cc(NC(=O)C3CCN(c4cccc(C(F)(F)F)c4)CC3)ccc21 |  |  |  | IC50 [5]: > 9 µM
O=C(Nc1ccc2cc[nH]c2c1)C1CCN(c2cccc(C(F)(F)F)c2)CC1 |  |  |  | IC50 [5]: > 9 µM
O=C(Nc1ccc2c(c1)NC(=O)C(CCO)O2)C1CCN(c2cc(F)c(F)c(F)c2)CC1 (stereo not drawn) | 55 min |  | 79 min | IC50 (Cytochrome P450 2D6): > 10 µM; IC50 (Cytochrome P450 3A4): 3.7 µM; Ratio (Caco-2): 10.6; Papp A→B [6]: 1.5 ×10⁻⁶ cm/s; IC50 [5]: 0.005 µM
O=C1COc2cccc(NC(=O)C3CCN(c4cc(F)c(F)c(F)c4)CC3)c2N1 |  |  |  | inhibition [4]: 9%
COC(=O)CC1Oc2ccc(NC(=O)C3CCN(c4cc(F)c(F)c(F)c4)CC3)cc2NC1=O (stereo not drawn) |  |  |  | IC50 [5]: 0.89 µM
O=C1COc2cc(NC(=O)C3CCN(c4cc(F)c(F)c(F)c4)CC3)ccc2N1 |  |  |  | inhibition [4]: 55%
CC(C)(C)c1ccc(N2CCC(C(=O)Nc3ccc4c(c3)NC(=O)CO4)CC2)cc1 |  | 0.142 µM |  | 
CCOC(=O)C1Oc2ccc(NC(=O)C3CCN(c4cc(F)c(F)c(F)c4)CC3)cc2NC1=O (stereo not drawn) |  |  |  | Activity [5]: inactive
CN1C(=O)COc2ccc(NC(=O)C3CCN(c4cc(F)c(F)c(F)c4)CC3)cc21 |  |  |  | Activity [5]: inactive
CC1(C(=O)O)Oc2ccc(NC(=O)C3CCN(c4cc(F)c(F)c(F)c4)CC3)cc2NC1=O (stereo not drawn) |  |  |  | Activity [5]: inactive
O=C1COc2c(cccc2NC(=O)C2CCN(c3cc(F)c(F)c(F)c3)CC2)N1 |  |  |  | Activity [5]: inactive
O=C1COc2ccc(NC(=O)C3CCN(c4cc(F)cc(F)c4)CC3)cc2N1 | 81.7 min |  | 19.4 min | 
O=C(Nc1ccc2c(c1)NC(=O)C(C(=O)O)O2)C1CCN(c2cc(F)c(F)c(F)c2)CC1 (stereo not drawn) |  |  |  | Activity [5]: inactive

Reference: ChEMBL document CHEMBL1156561, “Discovery of piperidine carboxamide TRPV1 antagonists” (Bioorg Med Chem Lett, 2008)
